Source: PubChem
This excerpt belongs to a sample that is enriched for hits.
UPR CHOP act – activators of apoptotic CHOP UPR arm, primary screen, cell-based, CHO-CHOP luciferase reporter, luminescence, uHTS; UPR activation; percent of tunicamycin response over DMSO baseline; AID 449763, 2010; 330,000 compounds, 0.34% hits; activation, % at 10 µM;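 active = at 10 µM dose, activation of 40% or more, normalized to positive control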
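measured by = luciferase luminescence | assay system = CHO-CHOP cells, stable luciferase reporter of PERK-eIF2a-CHOP signalling | amount = 500 reporter cells seeded per well | timing = 6 h compound exposure at 37 °C after overnight seeding | controls = positive tunicamycin 10 µg/mL, negative DMSO alone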
XBP1 UPR activ – activators of adaptive XBP1 UPR arm, primary screen, cell-based, CHO-XBP1 luciferase reporter, luminescence, uHTS; IRE1-XBP1 UPR activation; percent of tunicamycin response, DMSO as zero; activation, % at 20 µM; 330,000 compounds, 0.33% hits;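 active = versus positive control, 20 µM dose yields 30% or more activation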
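Material: IRE1-XBP1 luciferase reporter CHO line / Quantity: one thousand reporter cells per well / Buffer or medium: F12 with 10% serum / Compound: 20 µM single concentration, DMSO 1% / Times: 6 h treatment, 37 °C / Detection: Steady-Glo luciferase glow luminescence, 10 min after reagent addition / Benchmarks: tunicamycin high, DMSO low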
CHOP inhibitor – inhibitors of CHOP promoter induction, primary screen, cell-based, unfolded protein response, luciferase reporter. CHO-K1 CHOP-promoter luciferase, tunicamycin-induced, 15-18 h. inhibition, % at 10 µM. 220,000 compounds, 3.8% hits;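 active = compounds that reduced the stress-induced luciferase reporter signal by more than about 70% of percent inhibition, limit read from the data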
A1 inh – caspase 3/7 activation in MEF A1-2A-BIM cells, primary screen, A1 inhibitor project, cell-based, luminescence, HTS | Caspase-Glo 3/7 luminescence, 3 h; percent of clofoctol response, vehicle zero | caspase activation, % (test concentration not listed) | 330,000 compounds, 0.066% hits | AID 2462, 2010;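 active = over half of replicate activation scores above 10%, or exactly half above 10 with the replicate mean above 10; inconclusive = replicate mean below 10 yet half the replicates above 10; inactive = over half of replicates below 10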
XBP1 UPR conf – IRE1-XBP1 UPR arm activators, confirmation, cell-based, CHO-XBP1 luciferase reporter, luminescence, single concentration. 1,000 compounds, 63% hits. activation, % at 20 µM. shares compounds with XBP1 UPR activ. AID 485299, 2010;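 active = reporter signal at least 30% of the positive control's activation in two or more of four replicate wells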
Of the large screens only hits and unclear results are named; the others gave an inactive call (follow-up assays come after a bar, where shown).

COc1ccc(S(=O)(=O)N2CCOCC2)cc1NC(=O)COc1ccc2ccc(=O)oc2c1	none (no result: CHOP inhibitor)
CCC[C@H](CN[C@@H](CNC)[C@H](C)CC)NCCc1cc(C(F)(F)F)cc(C(F)(F)F)c1	XBP1 UPR activ 52.0 (no result: CHOP inhibitor) | XBP1 UPR conf inactive
Cc1cc(C)c(NC(=O)CSc2nc(COc3ccccc3)nc3ccccc23)c(C)c1	XBP1 UPR activ 53, CHOP inhibitor 91 | XBP1 UPR conf 47
Cc1onc(-c2c(F)cccc2Cl)c1C(=O)NCCN1CCNC1=O	none
CCn1cc(C(=O)OCC(=O)Nc2cccc(S(=O)(=O)N3CCOCC3)c2)c(=O)c2ccc(C)nc21	XBP1 UPR activ 44 | XBP1 UPR conf inactive
CCC[C@@H](CN[C@@H](CNC)[C@H](C)CC)NCC1CCC(C(C)(C)C)CC1 (some centres not stated)	XBP1 UPR activ 51.1 (no result: CHOP inhibitor) | XBP1 UPR conf 30.0
COc1ccc(-c2cc(C(=O)Nc3cc(OC)cc(C(=O)Nc4cccc(C(F)(F)F)c4)c3)[nH]n2)cc1	XBP1 UPR activ 36.6 | XBP1 UPR conf inactive
CC1CCC(C(C)C)C(OC(=O)C[n+]2cccc(C(N)=O)c2)C1 (configuration not stated)	A1 inh inconclusive
CCCCCCOc1ccc(/C=c2\s/c(=C(/C#N)C(=O)NCc3ccco3)n(-c3ccccc3)c2=O)cc1	XBP1 UPR activ 44.6 | XBP1 UPR conf inactive
Cc1cccc(Nc2nc(N)c(C#N)c(CC#N)c2C#N)c1	none
N#Cc1c(N)nc2c3c(sc(=N)c2c1N)NC(=O)CC3c1ccccc1 (configuration not stated)	none
COc1ccc(/C=c2\sc3nc(-c4ccccc4)c(-c4ccccc4)n3c2=O)cc1OC	none
COc1cc2ccccc2cc1C(=O)N(CCN(C)C)c1nc2c(C)cccc2s1	none (no result: CHOP inhibitor)
Cc1ccc(NC(=O)CSc2nc3ccccc3c3nc4ccccc4n23)cc1	XBP1 UPR activ 92.5 | XBP1 UPR conf 200.3
CC(C)(C)OC(=O)N[C@H](C(=O)OC(C)(C)C)c1ccc(C(F)(F)F)cc1	none (no result: CHOP inhibitor)
COc1ccc(Cn2c(-c3ccccc3C)nc3c(c(=O)c4ccccc4n3C)c2=O)cc1	XBP1 UPR activ 41 (no result: CHOP inhibitor) | XBP1 UPR conf inactive
COc1ccc(NC(=O)CSc2nc3ccc(Nc4nc(N5CCOCC5)nc(N5CCOCC5)n4)cc3s2)cc1	XBP1 UPR activ 58 (no result: CHOP inhibitor) | XBP1 UPR conf 31
CCc1ccc(CN(C(=O)COc2c(C)cccc2C)C2CCS(=O)(=O)C2)cc1 (configuration not stated)	none (no result: CHOP inhibitor)
Cn1c(=O)[nH]c(=O)c2c1nc(N1CCc3ccccc3C1)n2CCSc1nc2ccccc2s1	XBP1 UPR activ 34 | XBP1 UPR conf inactive
Cc1cccc(C)c1N1C(=O)c2cccc([N+](=O)[O-])c2C1=O	none
Cc1ccc(-c2csc3ncnc(NCCC(=O)O)c23)cc1C	none (no result: CHOP inhibitor)
COc1ccc(-c2[nH]ncc2CN2CCCC2c2nonc2C)c(F)c1 (configuration not stated)	none
CCn1c(O)c(C(C#N)=C2N=c3ccccc3=N2)c2ccccc21	XBP1 UPR activ 33.7 | XBP1 UPR conf inactive
O=C(Nc1cc(S(=O)(=O)N2CCOCC2)ccc1N1CCCC1)c1cnccn1	none
Cc1sc2ncnc(N(C)Cc3ccco3)c2c1C	none
Cc1[nH]c2ccccc2c1/C=C/c1nc2ccccc2c(=O)n1-c1ccc([N+](=O)[O-])cc1	XBP1 UPR activ 47.3 | XBP1 UPR conf 36.0
O=S(=O)(Nc1cccnc1Cl)c1ccc(-c2ccccc2)cc1	none (no result: CHOP inhibitor)
COc1ccc(-c2ccc3c(c2)S(=O)(=O)c2cccc(C(=O)NCCOc4ccccc4Cl)c2C3=O)cc1OC	XBP1 UPR activ 94 (no result: CHOP inhibitor) | XBP1 UPR conf 46
O=c1cc2oc3cc(O)c(O)cc3c(-c3ccccc3[N+](=O)[O-])c-2cc1O	XBP1 UPR activ 33.6 (no result: CHOP inhibitor) | XBP1 UPR conf 34.9
CCOc1ccc(NC(=O)Cn2cncc2-c2ccc([N+](=O)[O-])cc2)cc1	none (no result: UPR CHOP act, XBP1 UPR activ)
O=C(Nc1nnc(-c2ccccc2Cl)o1)c1ccc(S(=O)(=O)N2CCCCCC2)cc1	none
CCc1cc2cc3c(cc2nc1SCC(=O)Nc1nccs1)OCO3	XBP1 UPR activ 57 | XBP1 UPR conf inactive
CC(NC(=O)/C(=C\c1cccc([N+](=O)[O-])c1)NC(=O)c1ccco1)C(=O)O (configuration not stated)	none
CC1O[C@@H](O[C@H](C)CC[C@@H](C)O[C@H]2OC(C)[C@@H](O)C[C@H]2O)C(O)C[C@H]1O (some centres not stated)	none (no result: CHOP inhibitor)
Cc1ccc(-c2ccnc(-c3ccc(O)cc3)n2)cc1	XBP1 UPR activ 33.7 | XBP1 UPR conf 35.8
CCCCCOCC(O)CCC(=O)NN (configuration not stated)	XBP1 UPR activ 34 | XBP1 UPR conf inactive
CC1CCC(C(C)C)C(OC(=O)Cn2c(-c3ccc(Cl)cc3)[n+](C)c3ccccc32)C1 (configuration not stated)	XBP1 UPR activ 87 | XBP1 UPR conf 86
C=CCOc1nc2c(c(=O)n(C)c(=O)n2C)n1Cc1ccccc1Cl	none
C=CCNC(=S)NNc1nc2c(c(=O)[nH]1)C1(CCCC1)Cc1ccccc1-2	none
Cc1ccc(C(=O)N2CCCc3ccccc32)c(F)c1F	none (no result: CHOP inhibitor)
O=C(c1ccccc1)c1coc2c1C(=O)c1ccccc1C2=O	none
CCn1nc(C)cc1C(=O)Sc1cccc(Br)c1	XBP1 UPR activ 97 | XBP1 UPR conf inactive
CCc1ccc2[nH]c3nc(SCc4nnc(-c5ccc(C)cc5)o4)nnc3c2c1	XBP1 UPR activ 95 | XBP1 UPR conf 93
Cc1ccccc1CC(=O)NCCN1CCOCC1	none (no result: CHOP inhibitor)
O=C1NC(=Nc2ccc(O)cc2)S/C1=C\C=C\c1ccco1	XBP1 UPR activ 31 | XBP1 UPR conf inactive
C/C(=N\O)C(C)NC(=O)c1ccccc1 (configuration not stated)	none
Nc1nc(N)c2c(ccc3nccc32)[nH]1	none
Cc1ccc(/C=C2/Sc3ccc(C(=O)NCc4ccccn4)cc3NC2=O)cc1	XBP1 UPR activ 32.0 (no result: CHOP inhibitor) | XBP1 UPR conf inactive
CC(=O)Nc1ccc(OCC(O)Cn2c3ccccc3c3ccccc32)c(C)c1 (configuration not stated)	none
Cc1cccc(NC(=O)Cn2cnc3c(oc4nc5c(cc43)COC(C)(C)C5)c2=O)c1	none
Cc1cc(C)nc(NC(=O)c2ccc([N+](=O)[O-])c(C)c2)n1	none (no result: CHOP inhibitor)
Cc1ccc(NC(=O)Cn2c(/C=C/c3ccccc3)nc3ccccc32)cc1C	XBP1 UPR activ 51 | XBP1 UPR conf 35
COc1ccc(-c2csc(NC(=S)NC(=O)/C=C/c3ccccc3)n2)cc1Br	XBP1 UPR activ 160 | XBP1 UPR conf 250
COc1ccc2c(c1)[nH]c1c(=O)n(/N=C/C3C(C)C=C(C)CC3C)c(=O)[nH]c12 (configuration not stated)	XBP1 UPR activ 56 | XBP1 UPR conf 86
